Measurements: ChEMBL document CHEMBL2396583, “Synthesis and anticancer activity of aminodihydroquinoline analogs: identification of novel proapoptotic agents” (Bioorg Med Chem Lett, 2013)
pIC50: −log10 of the molar value. Activity calls are given as the source filed them. No cut-off for these calls is given here.

Assays:
[1] = tested on: MDA-MB-231; assay: Cytotoxicity against human MDA-MB-231 cells assessed as viable cells at 5 uM after 72 hrs by MTT assay in absence of serum relative to control; format: functional; details: MDA-MB-231, 72 h, read-out: Activity
Method in brief: (§1)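 MDA-MB-231 cells were seeded at 5000 per well in serum-containing medium and dosed the next day, with or without serum, at the stated concentrations (1 and 5 µM in the serum-free figure). After 72 h, MTT was added, formazan was dissolved in DMSO and absorbance read at 595 nm. Six wells per condition; viability expressed as % of DMSO control.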

[2] = tested on: MDA-MB-231; assay: Cytotoxicity against human MDA-MB-231 cells assessed as viable cells at 1 uM after 72 hrs by MTT assay in absence of serum relative to control; format: functional; details: MDA-MB-231, 72 h, read-out: Activity; method in brief: as §1
[3] = tested on: MDA-MB-231; assay: Cytotoxicity against human MDA-MB-231 cells assessed as cell viability after 72 hrs by MTT assay in absence of serum; format: functional, cell-based; details: MDA-MB-231, 72 h; method in brief: as §1
[4] = tested on: MDA-MB-231; assay: Cell cycle arrest in human MDA-MB-231 cells assessed as accumulation at G2/M phase at 5 uM after 72 hrs by propidium iodide staining-based flow cytometric analysis in absence of serum (reference value: 6.53%); format: functional
[5] = tested on: MDA-MB-231; assay: Cell cycle arrest in human MDA-MB-231 cells assessed as accumulation at S phase at 5 uM after 72 hrs by propidium iodide staining-based flow cytometric analysis in absence of serum (reference value: 6.19%); format: functional
[6] = tested on: MDA-MB-231; assay: Cell cycle arrest in human MDA-MB-231 cells assessed as accumulation at G0/G1 phase at 5 uM after 72 hrs by propidium iodide staining-based flow cytometric analysis in absence of serum (reference value: 84.87%); format: functional
[7] = tested on: MDA-MB-231; assay: Cell cycle arrest in human MDA-MB-231 cells assessed as accumulation at subG1 phase at 5 uM after 72 hrs by propidium iodide staining-based flow cytometric analysis in absence of serum (reference value: 2.15%); format: functional
[8] = tested on: MDA-MB-231; assay: Cell cycle arrest in human MDA-MB-231 cells assessed as accumulation at G2/M phase at 5 uM after 72 hrs by propidium iodide staining-based flow cytometric analysis in presence of serum (reference value: 15.82%); format: functional
[9] = tested on: MDA-MB-231; assay: Cell cycle arrest in human MDA-MB-231 cells assessed as accumulation at S phase at 5 uM after 72 hrs by propidium iodide staining-based flow cytometric analysis in presence of serum (reference value: 14.49%); format: functional
[10] = tested on: MDA-MB-231; assay: Cell cycle arrest in human MDA-MB-231 cells assessed as accumulation at G0/G1 phase at 5 uM after 72 hrs by propidium iodide staining-based flow cytometric analysis in presence of serum (reference value: 67.16%); format: functional
[11] = tested on: MDA-MB-231; assay: Cell cycle arrest in human MDA-MB-231 cells assessed as accumulation at subG1 phase at 5 uM after 72 hrs by propidium iodide staining-based flow cytometric analysis in presence of serum (reference value: 1.99%); format: functional
[12] = tested on: MDA-MB-231; assay: Cytotoxicity against human MDA-MB-231 cells assessed as decrease in cell viability at 1 to 5 uM after 72 hrs by MTT assay in presence of serum; format: functional, cell-based; method in brief: as §1

Compound	viability at 5 µM [1] [%]	viability at 1 µM [2] [%]	pIC50 [3]	further results
CC1(C)CC(NCc2ccccc2)=Nc2ccc(Cl)cc21	68.1	88.8	–	–
CN(C)CCCNC1=Nc2cc(Cl)ccc2C(C)(C)C1	46.3	68.4	5.40	–
CC1(C)CC(NCCCN2CCOCC2)=Nc2ccc(Cl)cc21	70.3	91.4	–	–
CC1(C)CC(NCCCO)=Nc2ccc(Cl)cc21	84.2	84.5	–	–
CC1(C)CC(=O)Nc2ccc(Cl)cc21	81.7	82.3	–	–
NC1=Nc2ccccc2C(c2ccccc2)C1 (stereo not given)	86.3	86.6	–	–
CN(C)CCCNC1=Nc2ccc(Cl)cc2C(C)(C)C1	38	54.1	5.68	Activity [4]: 4.73%; Activity [5]: 5.61%; Activity [6]: 81.6%; Activity [7]: 7.63%; Activity [8]: 19.22%; Activity [9]: 14.76%; Activity [10]: 64.06%; Activity [11]: 1.53%; Activity [12]: Active
CCNC1=Nc2ccc(Cl)cc2C(C)(C)C1	85.1	89.7	–	–
CN(C)CCNC1=Nc2ccc(Cl)cc2C(C)(C)C1	50.8	66.9	5.15	–
CN(C)CCCNC1=Nc2cccc(Cl)c2C(C)(C)C1	43.9	60.5	5.32	–
CCCNC1=Nc2ccc(Cl)cc2C(C)(C)C1	82.4	90.7	–	–
CC1(C)CC(=S)Nc2ccc(Cl)cc21	94.3	85.7	–	–
CNC1=Nc2ccc(Cl)cc2C(C)(C)C1	92.3	91.9	–	–
CCN(CC)CCCNC1=Nc2ccc(Cl)cc2C(C)(C)C1	36.1	53.3	5.70	Activity [4]: 4.27%; Activity [5]: 4.48%; Activity [6]: 86.24%; Activity [7]: 4.77%; Activity [8]: 20.48%; Activity [9]: 15.44%; Activity [10]: 61.75%; Activity [11]: 1.64%; Activity [12]: Active
CC1(C)CC(N)=Nc2ccc(Cl)cc21	81	80.5	–	–
CC1(C)CC(NCCCCO)=Nc2ccc(Cl)cc21	84.8	87.6	–	–
